PAD4 FP inh: PAD4 (human) enzyme inhibition; Q9UM07; recombinant PAD4, RCA probe fluorescence polarization; inhibition, % at 6.36 µM; actives 0.41% (n = 330,000); AID 485272;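 active = percent inhibition above a cutoff equal to the mean of all tested compounds plus 3 SD, cut at about 15% in these data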
UCH37 DUB inh: blocks the human deubiquitinase UCH37; purified proteasome/UCH37, Ub-AMC cleavage fluorescence; actives 0.33% (n = 330,000); Q9Y5K5; inhibition, % (test concentration not listed);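 active = mean inhibition over replicate wells above about 20%, limit read from the data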
Target sequence (Q9Y5K5 whole entry, looked up): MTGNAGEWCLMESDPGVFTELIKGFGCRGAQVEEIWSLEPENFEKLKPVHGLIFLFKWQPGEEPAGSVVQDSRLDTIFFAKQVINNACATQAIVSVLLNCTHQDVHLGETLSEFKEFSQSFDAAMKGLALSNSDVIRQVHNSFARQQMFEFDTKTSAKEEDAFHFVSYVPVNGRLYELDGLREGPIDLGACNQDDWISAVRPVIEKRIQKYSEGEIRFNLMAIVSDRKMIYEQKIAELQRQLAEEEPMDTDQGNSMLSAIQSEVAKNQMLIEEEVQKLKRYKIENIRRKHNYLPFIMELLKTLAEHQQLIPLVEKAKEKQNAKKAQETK
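Material: human UCH37 enzyme supplied as purified proteasome complex / Amount: 0.15 nM proteasome as dispensed / Buffer or medium: pH 7.4 Tris-HCl (50 mM) with ovalbumin, ATP-MgCl2, DTT / Times: preincubation 30 min, reaction 25 min, room temperature / Technique: AMC fluorescence from Ub-AMC cleavage, excitation 355 nm, emission 460 nm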
Apaf-1 inh: blocks human Apaf-1 apoptosome activity; O14727; reconstituted apoptosome caspase-3 activity, DEVD-Rh110 fluorescence; inhibition, % at 20 µM; actives 0.71% (n = 330,000); active = inhibition of at least 40% at 20 µM
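Assay system: Apoptosome proteins | Medium: pH 7.5 Hepes buffer with CHAPS, BSA, DTT | Also added: Cytochrome c and DEVD-Rh110 substrate | Times: 30 min plus 50 min, RT | Detection: Rhodamine 110 fluorescence at Ex 480/Em 540 nm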
GSTO1 inh: counter-screen for RBBP9 inhibitors: inhibitors of human GSTO1 | inhibition, % at 5.96 µM | recombinant GSTO1, activity-based probe fluorescence polarization | actives 1.1% (n = 300,000) | AID 1974;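 active = inhibition above the campaign mean inhibition plus 3 SD, cut at about 35% in these data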
Target sequence (P78417 whole entry, looked up): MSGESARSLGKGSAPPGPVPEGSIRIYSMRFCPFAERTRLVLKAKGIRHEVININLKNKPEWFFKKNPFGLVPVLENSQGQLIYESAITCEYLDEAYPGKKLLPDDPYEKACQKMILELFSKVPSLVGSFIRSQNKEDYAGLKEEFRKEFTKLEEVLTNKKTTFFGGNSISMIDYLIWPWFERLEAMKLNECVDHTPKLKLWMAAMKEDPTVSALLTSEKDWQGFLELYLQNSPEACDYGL
PP5 inh: PP5 (human) phosphatase inhibition. P53041. purified PP5c, OMFP substrate fluorescence. inhibition, % at 6.7 µM. actives 0.18% (n = 320,000). AID 1987;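 active = inhibition above the campaign's mean inhibition across all tested compounds plus 3 SD, cut at about 9.5% in these data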
Fh CTSL1 inh: blocks F. hepatica cathepsin L1 in PFM18AAP counter-screen | recombinant F. hepatica cathepsin L1, Z-Leu-Arg-MCA fluorescence | inhibition, % at 5.96 µM | actives 0.49% (n = 300,000) | AID 1906;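 active = inhibition above the mean of all tested compounds plus 3 SD, set per screening campaign, cut at about 17% in these data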
A number is an active result; – = inactive; · = no result given. Rows were chosen to be rich in hits. Some 2% of all compounds tested hit in one or more screens of this group.

SMILES	PAD4 FP inh	UCH37 DUB inh	Apaf-1 inh	GSTO1 inh	PP5 inh	Fh CTSL1 inh
Cc1ccc(C(=O)NN=Cc2cccc3ccccc23)cn1	·	–	·	·	·	·
O=C(CC1C(=O)NCCN1Cc1ccc(F)cc1)NC1CCCCCCC1 (configuration not stated)	–	–	–	–	–	19
CCC(Oc1ccc2c(c1)C(=O)CC(C)(C)O2)C(=O)NCCN1CCCCCC1 (configuration not stated)	–	–	–	–	–	37.0
Cc1cc(C)c2c(N)c(C(=O)Nc3ncc(C)s3)sc2n1	–	–	–	–	–	17
CCOC(=O)N1CCN(C(=O)c2ccc(S(=O)(=O)Nc3ccccc3)cc2)CC1	–	–	–	·	·	·
NC(=O)[C@@H]1CCCNc2c(I)cc([N+](=O)[O-])cc2C(=O)N[C@@H](CCCN=C(N)N)C(=O)N[C@@H](CCCN=C(N)N)C(=O)N1	–	–	41	–	–	–
CCOC(=O)N1C2C=CC(C2)N1C(=O)OCC	·	–	·	·	·	·
Cc1c(C#N)c(O)n(CCO)c(=O)c1N=Nc1ccc(S(N)(=O)=O)cc1	–	21	–	–	–	–
COc1ccc(C(C)=NO)cc1OC	·	–	·	·	·	·
C=CCN1C(=O)/C(=C/c2ccc(OC(C)=O)c(OCC)c2[N+](=O)[O-])SC1=S	·	42	·	·	·	·
CCc1cc(C(Cc2csc(C)n2)=NO)c(O)cc1O	·	–	·	·	·	·
CC(C)C(=O)NNC(=O)CSc1ncnc2c1cnn2-c1ccccc1Cl	–	–	–	–	–	44
CC1CCCC(=NNC(=O)COc2ccccc2Cl)C1 (configuration not stated)	·	–	·	·	·	·
Cc1cc(C)nc(Nc2cccc(C(F)(F)F)c2)n1	–	–	–	36	–	–
O=C(NCc1ccco1)/C(=C/c1ccccc1)NC(=O)c1ccco1	–	–	–	–	–	–
C=CCc1c(C)nc(-c2ccccc2)nc1NN=Cc1ccncc1	·	–	·	·	·	·
COc1ccc(-c2noc(CNS(=O)(=O)c3ccc(NC(C)=O)cc3)n2)cc1	–	–	–	37.0	–	–
Cc1cccc(NC(=O)COC(=O)COc2ccc3c(c2)CCC3)c1	–	–	–	·	–	·
Cc1ccnc2c1ccc1c(C)ccnc12	–	–	44	·	–	·
C/C(=N\NC(=O)c1ccccc1O)c1ccc(Br)s1	–	·	–	72.7	–	–
COc1ccc(S(=O)(=O)NN=C(C)c2ccc(C)o2)cc1	·	–	·	·	·	·
O=C(CC(c1ccco1)C1CCCCC1=O)c1ccco1 (configuration not stated)	–	–	–	–	–	64
CCOC(=O)N1CCC(n2c(SCC(=O)NCCC3=CCCCC3)nc3ccccc3c2=O)CC1	–	24.4	–	–	–	–
COc1ccc(C2CC(c3cccs3)=NN2c2nc(-c3ccccc3)cs2)cc1OC (configuration not stated)	–	–	–	–	–	34
COC(=O)CN=Cc1c(C)[nH]n(-c2ccccc2)c1=O	–	–	–	–	–	–
SMILES	PAD4 FP inh	UCH37 DUB inh	Apaf-1 inh	GSTO1 inh	PP5 inh	Fh CTSL1 inh
CCc1ccccc1OCC(=O)Nc1nc(-c2cccnc2)cs1	–	–	–	–	10	–
COc1cc([N+](=O)[O-])cc(C=NNC(=O)c2cc(-c3ccccc3)nc3ccccc23)c1O	·	–	·	·	·	·
CC1C(=O)NN=C1C(=O)NN=Cc1cccs1 (configuration not stated)	·	–	·	·	·	·
Cc1ccc(NCC(=O)NN=Cc2cccn2C)cc1	·	–	·	·	·	·
Clc1ccccc1C=NNc1cc(N2CCOCC2)ncn1	·	–	·	·	·	·
Cc1cc(C=NNc2ncnc(N)c2[N+](=O)[O-])c(C)n1-c1ccccc1	·	–	·	·	·	·
CON=CC(=NNc1cc(OC)cc(OC)c1)C(=O)c1ccccc1	·	–	·	·	·	·
COc1cc(OC)cc(C(=O)N[C@H](C(=O)OCC(=O)Nc2cccc(F)c2)C(C)C)c1	–	–	–	–	–	–
CN(C)c1ccc(P(=O)(CC(=O)NN=Cc2ccc(C#N)cc2)OCCCl)cc1 (configuration not stated)	·	–	·	·	·	·
Cc1cccc(Nc2nc(N)nc(CCl)n2)c1C	–	·	–	65.0	–	–
COc1cc2c(cc1OC)C(C1C(=O)CC(C)(C)CC1=O)N(C(=O)CCl)CC2 (configuration not stated)	–	–	–	–	–	17
C=CCC[C@H](Cc1ccc(F)cc1)C(=O)OC[C@H](Cc1c[nH]c2ccccc12)NC(=O)[C@@H](CC=C)CC(=O)NCCO	–	25.2	–	·	·	·
CC(C)OC(=O)CSc1nnc(-c2ccc(Cl)cc2Cl)o1	–	–	–	–	–	21
CN(CCO)c1cc(Sc2nc3ccccc3s2)c2nonc2c1[N+](=O)[O-]	–	–	51.8	–	–	–
CC[n+]1c(/C=C/c2ccc(N(C)C)cc2)ccc2ccccc21	–	23.4	·	–	–	–
CN1CCN(N=Cc2ccc(OCc3ccccc3)cc2)CC1	·	–	·	·	·	·
C/C(=N\NC(N)=S)C12CC3CC(CC(C3)C1)C2	–	·	–	–	–	18.1
CC(C(=O)NNS(=O)(=O)c1cccc(C(F)(F)F)c1)n1nnc(N2CCOCC2)n1 (configuration not stated)	–	–	–	–	–	59.2
CC(=NNc1nncc2ccccc12)c1cccc(OC(F)F)c1	·	–	·	·	·	·
CC(=NNC(=O)CNC(=O)c1cccc(F)c1)c1ccc2ccccc2c1	·	–	·	·	·	·
Cc1ccc2cc(C(c3nnnn3CC3CCCO3)N3CCc4ccccc4C3)c(=O)[nH]c2c1 (configuration not stated)	–	–	87	–	–	–
CCOC(=O)c1c(N=Cc2ccc(C)cc2O)sc2c1CCN(C)C2	·	–	·	·	·	·
CC(=O)O[C@H]1C(=O)[C@@]2(C)[C@H]([C@H](OC(=O)c3ccccc3)[C@]3(O)C[C@H](OC(=O)[C@H](O)[C@@H](NC(=O)c4ccccc4)c4ccccc4)C(C)=C1C3(C)C)[C@]1(OC(C)=O)CO[C@@H]1C[C@@H]2O	–	–	–	–	–	18.7
COc1ccc(-n2nc3c(N4CCC(C(=O)N5CCCCCC5)CC4)nnc(C)c3c2C)cc1	–	·	–	–	–	28
CC(C)N1CC=C2C(C#N)=C(N)C(C#N)(C#N)[C@H](c3ccoc3)[C@H]2C1	49	·	·	64	–	–
CC(=O)Nc1ccc(C(=O)/C=C/c2ccco2)cc1	–	–	–	–	–	22
CCN1CCN(Cc2ccc(NC(=O)c3cc(NC(=O)c4ccc5n[nH]nc5c4)cc(OC)c3)cc2C(F)(F)F)CC1	–	–	–	–	–	–
Cc1[nH]n(-c2ccc(Cl)cc2)c(=O)c1C=Nc1nnc(-c2ccccc2)s1	·	–	·	·	·	·

Screening data from PubChem.
